Laboratory results reported in paper PMC4800337 (Kidney international, 2016).
Where no end group is shown, it is not given here.

What was measured:
[1] = target: human CD36 (CD36-overexpressing HeLa cells) (Homo sapiens, UniProt P16671); assay: Competition with Alexa-Fluor-488 oxLDL uptake in CD36-overexpressing HeLa cells; type: cell-based
[2] = Liver toxicity by serum transaminases in 5/6Nx+AngII mice; type: in vivo, mouse; details: mice 5/6Nx+AngII treated with 5A 5 mg/kg/day, 4 weeks
Summary of the method: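 C57BL/6 mice underwent 5/6 nephrectomy: left kidney resection at week −1, then right nephrectomy at week 0. Animals were kept if the resected-to-removed kidney weight ratio was 0.5–0.65. Buprenorphine was given at 0.1 mg/kg after surgery and 0.05 mg/kg at 18 h. Val5-AngII (0.75 µg/kg/min, in sterile water) and 5A (5 mg/kg/day) were infused by separate subcutaneous osmotic mini-pumps placed at right nephrectomy.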

Sequence of human CD36 (CD36-overexpressing HeLa cells) (P16671 whole entry): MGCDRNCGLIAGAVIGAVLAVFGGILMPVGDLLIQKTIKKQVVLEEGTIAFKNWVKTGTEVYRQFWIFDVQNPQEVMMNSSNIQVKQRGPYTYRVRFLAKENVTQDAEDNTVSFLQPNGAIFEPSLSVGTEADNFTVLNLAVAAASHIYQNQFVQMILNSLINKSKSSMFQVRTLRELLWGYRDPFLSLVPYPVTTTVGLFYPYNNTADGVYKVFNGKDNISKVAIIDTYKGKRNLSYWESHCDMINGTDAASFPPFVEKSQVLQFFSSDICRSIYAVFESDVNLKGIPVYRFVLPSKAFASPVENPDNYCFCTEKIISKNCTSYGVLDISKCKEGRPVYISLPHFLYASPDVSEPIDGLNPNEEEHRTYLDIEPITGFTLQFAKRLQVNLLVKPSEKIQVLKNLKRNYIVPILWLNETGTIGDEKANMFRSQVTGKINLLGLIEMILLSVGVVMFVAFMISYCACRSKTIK

Sequence: DWLKAFYDKVAEKLKEAFPDWAKAAYDKAAEKAKEAA [5A]
- IC50 [1]: 7.5 µM
- Ki [1]: 1.45 µM
- Liver toxicity, serum transaminases [2]: did not have liver toxicity
